The source of these data is ChEMBL document CHEMBL3421541, “Benzaldehyde Schiff bases regulation to the metabolism, hemolysis, and virulence genes expression in vitro and their structure-microbicidal activity relationship” (2015).

The subject of assay [1] is Escherichia coli. As to the kind of experiment: Upregulation of acrA gene expression in Escherichia coli at 50 umol/L after 8 hrs by real-time RT-PCR analysis relative to control. It counts as functional, organism-based. The procedure, abridged: (§1)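 E. coli at 2×10^7 CFU/mL in LB was exposed to 50 µmol/L compound, or LB alone, for 8 h at 37 °C. Total RNA was then analysed by TaqMan real-time RT-PCR or semi-quantitative RT-PCR. Transcripts were normalised to gapA. Fold change is relative to time-matched medium-only cultures.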

For assay [2], the system named is Escherichia coli. The experiment in a line: Upregulation of acrA gene expression in Escherichia coli at 50 umol/L after 8 hrs by semi-quantitative RT-PCR analysis relative to control. Format: functional, organism-based. Summed up: as §1
Assay [3] relates to Escherichia coli. The experiment in a line: Antibacterial activity against Escherichia coli assessed as growth inhibition at 100 umol/L after 8 hrs by ELISA plate reader analysis relative to control. Format: functional. The settings on record: read-out: GI. Summed up: (§2)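 Bacteria were seeded at 1×10^5 CFU/mL in LB, and compound was added to 100 µmol/L final. Compounds came from DMSO stock, with DMSO ≤1% (v/v) final. Cultures were shaken at 37 °C for 8 h and read at OD450. Inhibition % = (OD vehicle control − OD sample)/OD vehicle control × 100. Values are the mean of three independent experiments.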

Assay [4] has as its system Escherichia coli. As to the kind of experiment: Downregulation of IroD gene expression in Escherichia coli at 50 umol/L after 8 hrs by semi-quantitative RT-PCR analysis relative to control. Format: functional, organism-based. The procedure, abridged: as §1
Assay [5] concerns Escherichia coli. The experiment in a line: Downregulation of tsh gene expression in Escherichia coli at 50 umol/L after 8 hrs by semi-quantitative RT-PCR analysis relative to control. Format: functional, organism-based. Summed up: as §1
The test system of assay [6] is Escherichia coli. As to the kind of experiment: Antibacterial activity against Escherichia coli assessed as lowest concentration required to reduce growth by 1% after 8 hrs by ELISA plate reader analysis relative to control. Format: functional. The procedure, abridged:
(§3)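 MBC was found by broth microdilution. Inocula of 1×10^5 CFU/mL in LB were shaken at 37 °C with a series of compound concentrations, then read at OD450. MBC was defined as the lowest concentration reducing growth by 1% versus the inoculum control. Three independent experiments were run.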

For assay [7], the system named is Escherichia coli. As to the kind of experiment: Downregulation of IroD gene expression in Escherichia coli at 50 umol/L after 8 hrs by real-time RT-PCR analysis relative to control. Format: functional, organism-based. The procedure, abridged: as §1
The subject of assay [8] is Escherichia coli. The experiment in a line: Upregulation of cysB gene expression in Escherichia coli at 50 umol/L after 8 hrs by real-time RT-PCR analysis relative to control. It counts as functional, organism-based. The procedure, abridged:
as §1

Assay [9] has as its system Escherichia coli. As to the kind of experiment: Downregulation of tsh gene expression in Escherichia coli at 50 umol/L after 8 hrs by real-time RT-PCR analysis relative to control. Format: functional, organism-based. Summed up:
as §1

For assay [10], the system named is Escherichia coli. As to the kind of experiment: Upregulation of cysB gene expression in Escherichia coli at 50 umol/L after 8 hrs by semi-quantitative RT-PCR analysis relative to control. Format: functional, organism-based. Summed up: as §1
Assay [11] concerns Bacillus subtilis. The experiment in a line: Antibacterial activity against Bacillus subtilis assessed as growth inhibition at 100 umol/L after 8 hrs by ELISA plate reader analysis relative to control. It counts as functional. The settings on record: read-out: GI. The procedure, abridged: as §2
For assay [12], the system named is Staphylococcus aureus. As to the kind of experiment: Antibacterial activity against Staphylococcus aureus assessed as lowest concentration required to reduce growth by 1% after 8 hrs by ELISA plate reader analysis relative to control. It counts as functional. The procedure, abridged: as §3
Assay [13] deals with Staphylococcus aureus. As to the kind of experiment: Antibacterial activity against Staphylococcus aureus assessed as growth inhibition at 100 umol/L after 8 hrs by ELISA plate reader analysis relative to control. Format: functional. The settings on record: read-out: GI. The procedure, abridged:
as §2

Assay [14] deals with Bacillus subtilis. As to the kind of experiment: Antibacterial activity against Bacillus subtilis assessed as lowest concentration required to reduce growth by 1% after 8 hrs by ELISA plate reader analysis relative to control. Format: functional. Summed up:
as §3

Assay [15] has as its system Staphylococcus aureus. The experiment in a line: Downregulation of saeR gene expression in Staphylococcus aureus at 50 umol/L after 8 hrs by semi-quantitative RT-PCR analysis relative to control. It counts as functional, organism-based. Summed up: (§4)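 S. aureus ATCC 25923 at 2×10^7 CFU/mL in LB was exposed to 50 µmol/L compound, or LB alone, for 8 h at 37 °C. Total RNA was analysed by TaqMan real-time RT-PCR or semi-quantitative RT-PCR, normalised to gyrB. Fold change is versus time-matched medium-only cultures, with data pooled from three experiments.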

Assay [16] concerns Staphylococcus aureus. The experiment in a line: Downregulation of mecA gene expression in Staphylococcus aureus at 50 umol/L after 8 hrs by semi-quantitative RT-PCR analysis relative to control. It counts as functional. Summed up:
as §4

For assay [17], the system named is Staphylococcus aureus. As to the kind of experiment: Upregulation of hla gene expression in Staphylococcus aureus at 50 umol/L after 8 hrs by semi-quantitative RT-PCR analysis relative to control. Format: functional, organism-based. Summed up: as §4
For assay [18], the system named is Staphylococcus aureus. As to the kind of experiment: Downregulation of mecA gene expression in Staphylococcus aureus at 50 umol/L after 8 hrs by real-time RT-PCR analysis relative to control. Format: functional. The procedure, abridged:
as §4

The test system of assay [19] is Staphylococcus aureus. The experiment in a line: Downregulation of saeR gene expression in Staphylococcus aureus at 50 umol/L after 8 hrs by real-time RT-PCR analysis relative to control. Format: functional, organism-based. The procedure, abridged: as §4
For assay [20], the system named is Staphylococcus aureus. The experiment in a line: Upregulation of hla gene expression in Staphylococcus aureus at 50 umol/L after 8 hrs by real-time RT-PCR analysis relative to control. It counts as functional, organism-based. Summed up: as §4
Assay [21] has as its system Escherichia coli. As to the kind of experiment: Downregulation of cysB gene expression in Escherichia coli at 50 umol/L after 8 hrs by semi-quantitative RT-PCR analysis relative to control. It counts as functional, organism-based. The procedure, abridged: as §1
The test system of assay [22] is Escherichia coli. As to the kind of experiment: Downregulation of cysB gene expression in Escherichia coli at 50 umol/L after 8 hrs by real-time RT-PCR analysis relative to control. Format: functional, organism-based. Summed up: as §1

≈ marks a conversion by molar mass, not a printed value. Calls of active or inactive are those of the source.

On to `O=C(N/N=C/c1cc(Br)ccc1O)c1ccncc1`, for which the outcome in the assay on Escherichia coli [1], in the assay on Escherichia coli [2], with Escherichia coli [4], with Escherichia coli [5], in the assay on Escherichia coli [7] and with Escherichia coli [8] was Active. Moreover, the result in the assay with Escherichia coli [9] and in the assay on Escherichia coli [10] was Active. Moreover, the inhibition of growth at 100 µM with Escherichia coli [3] was 95.8%. In addition, in the assay with Escherichia coli [6], the MBC stood at 3.2 µM (≈ 1.02 µg/mL).
Consider `CC(C)(C)c1cc(/C=N/NC(=O)COc2ccc(Cl)cc2)c(O)c(C(C)(C)C)c1`, for which the inhibition of growth at 100 µM in the assay with Escherichia coli [3] came out at 10.5%; with Bacillus subtilis [11] it was 19.7%.
Turning to `CN[C@@H]1[C@H](O[C@H]2[C@H](O[C@H]3[C@H](O)[C@@H](O)[C@H](N=C(N)N)[C@@H](O)[C@@H]3N=C(N)N)O[C@@H](C)[C@]2(O)C=O)O[C@@H](CO)[C@H](O)[C@H]1O` [STREPTOMYCIN], the MBC came out at 1.3 µM (≈ 0.756 µg/mL) in the assay on Staphylococcus aureus [12] and 2.1 µM (≈ 1.22 µg/mL) in the assay on Bacillus subtilis [14]. Also, the inhibition of growth at 100 µM with Bacillus subtilis [11] stood at 94.1%; with Staphylococcus aureus [13] it was 97%.
As for `O=C(COc1ccc(Cl)cc1)N/N=C/c1ccccc1O`, the inhibition of growth at 100 µM with Escherichia coli [3] is 0.23%.
Consider `CC1(C)S[C@@H]2[C@H](NC(=O)[C@H](N)c3ccccc3)C(=O)N2[C@H]1C(=O)O` [AMPICILLIN], for which the inhibition of growth at 100 µM in the assay on Escherichia coli [3] is 99.3%. Also, the MBC in the assay on Escherichia coli [6] was 1.8 µM (≈ 0.629 µg/mL).
In the case of `O=C(N/N=C/c1ccccc1O)c1ccncc1` [SALINAZID], the inhibition of growth at 100 µM in the assay on Escherichia coli [3] came out at 6.81%.
`CC(C)(C)c1cc(/C=N/NC(=O)c2ccncc2)c(O)c(C(C)(C)C)c1`: the result in the assay on Staphylococcus aureus [15], in the assay with Staphylococcus aureus [17], in the assay with Staphylococcus aureus [19] and with Staphylococcus aureus [20] was Active. In addition, the “fold change (FC)” value with Staphylococcus aureus [16] and in the assay on Staphylococcus aureus [18] was 2 throughout. Further, the inhibition of growth at 100 µM with Escherichia coli [3] worked out at 13.4%; in the assay with Staphylococcus aureus [13] it was 95.5%. Further, the minimum bactericidal concentration (MBC) in the assay with Staphylococcus aureus [12] was 3.1 µM (≈ 1.1 µg/mL).
In the case of `O=C(O)[C@H](Cc1ccc(O)cc1)/N=C/c1ccccc1O`, the figures for the inhibition of growth at 100 µM in the assay with Escherichia coli [3] and with Bacillus subtilis [11] were 96% and 4.38%, respectively. Besides, the result in the assay on Escherichia coli [4], in the assay with Escherichia coli [5], with Escherichia coli [7], in the assay with Escherichia coli [21], with Escherichia coli [9] and with Escherichia coli [22] was Active. In addition, in the assay on Escherichia coli [6], the MBC stood at 1.6 µM (≈ 0.456 µg/mL).
